GRIN3A LBD mod: binders of NR3A ligand-binding domain, primary screen, biophysical, differential scanning fluorimetry, uHTS | actives 2.5% (n = 340,000) | NR3A LBD differential scanning fluorimetry, Tm shift; 0% = protein alone, 100% = glycine-bound protein | AID 1259313, 2017 | Tm shift relative to glycine control, % at 25 µM | Glutamate receptor ionotropic, NMDA 3A (GRIN3A) ligand-binding domain;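 active = melting temperature shift of at least 10% of the positive control shift, at one fixed dose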
MPTP inh: mitochondrial permeability transition pore inhibitors, primary screen, biochemical, isolated mouse mitochondria, absorbance | Ca2+ swelling absorbance, 30 min | inhibition, % at 10 µM | actives 1.4% (n = 360,000) | AID 602449, 2012;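 active = inhibition of 50% or more, scaled per plate between neutral and stimulator controls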
proCasp3 act: activators of human procaspase-3 D3A mutant, primary screen, biochemical, absorbance, PC-3 D3A mutant, single concentration | Caspase-3 (Homo sapiens), P42574 | activation, % at 8.5 µM | AID 463141, 2010 | actives 0.11% (n = 330,000) | recombinant procaspase-3 D3A, Ac-DEVD-pNA absorbance 405 nm;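 active = activation above the mean of all tested compounds plus 3 SD, cut at about 21% in these data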
Target sequence (P42574 whole entry D9A/D28A/D175A): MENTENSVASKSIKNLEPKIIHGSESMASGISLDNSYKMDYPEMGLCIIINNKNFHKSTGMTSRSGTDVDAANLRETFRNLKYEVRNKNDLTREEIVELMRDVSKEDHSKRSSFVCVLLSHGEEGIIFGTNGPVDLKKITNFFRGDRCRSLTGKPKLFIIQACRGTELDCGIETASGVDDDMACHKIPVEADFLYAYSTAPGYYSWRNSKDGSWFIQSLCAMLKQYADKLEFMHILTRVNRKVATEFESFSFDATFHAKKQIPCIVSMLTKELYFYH
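Assay system – Procaspase-3 D3A mutant · Benchmarks – DMSO low control, extra-enzyme high control · Technique – 405 nm absorbance of p-nitroaniline, reads at 0 and 120 min · Doses – 8.5 µM nominal · Measure – % activation between DMSO and enzyme-spiked controls · Also added – Ac-DEVD-pNA chromogenic peptide substrate · Schedule – 1 h compound preincubation, 2 h substrate hydrolysis at 25 °C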
aDG glyco act: activators of alpha-DG glycosylation, primary screen, uHTS, Pro5-aDG cells, AlphaScreen. activation, % at 10 µM. actives 0.22% (n = 360,000). alpha-DG glycosylation AlphaScreen (IIH6); 0% Pro5, 100% B10-LARGE cell signal;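 active = activation of at least 8% versus controls, or a plate z-score of at least 8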;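 note: Pro5 are CHO cells carrying HIG-tagged alpha-DG that lacks glycosylation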
procasp7 counter: procaspase-7 activators, primary screen, counter-screen for procaspase-3 activator project, biochemical, absorbance, HTS, human; actives 0.093% (n = 330,000); recombinant procaspase-7, Ac-DEVD-pNA absorbance 405 nm; D23A/D198A/D206A triple mutant, cannot self-cleave; scale: DMSO 0, 5 µM enzyme 100; activation, % at 8.5 µM; AID 463210, 2010; Caspase-7 (Homo sapiens), P55210;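 active = percent activation above the screen-wide mean plus 3 SD, cut at about 25% in these data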
Target sequence (P55210 whole entry D23A/D198A/D206A): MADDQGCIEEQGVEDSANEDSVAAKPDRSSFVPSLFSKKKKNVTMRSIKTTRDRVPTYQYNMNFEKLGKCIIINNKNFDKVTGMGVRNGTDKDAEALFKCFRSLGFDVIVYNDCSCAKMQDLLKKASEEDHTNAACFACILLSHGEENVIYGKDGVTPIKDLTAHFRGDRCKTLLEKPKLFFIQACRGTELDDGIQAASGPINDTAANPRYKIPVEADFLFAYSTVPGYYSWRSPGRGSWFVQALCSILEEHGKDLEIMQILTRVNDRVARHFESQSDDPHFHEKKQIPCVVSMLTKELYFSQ
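Assay system – Uncleavable procaspase-7 mutant enzyme · Quantity – 2 µM procaspase-7 mutant as dispensed · Times – 1 h preincubation, 2 h reaction · Dosing – single nominal 8.5 µM compound dose, 0.8% DMSO final · Buffer or medium – Zinc-free 50 mM HEPES buffer, pH 7.4, with NaCl and Triton X-100 · Detection – Epi-absorbance of released pNA at 405 nm, two timepoints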
MPTP counter: fluorescence retest of MPTP screen hits in isolated mitochondria, single concentration; membrane potential, Rhodamine 123 fluorescence; actives 78% (n = 5,000); shares compounds with MPTP inh; inhibition, % at 10 µM; in the data active = inhibition above about 22%
MPTP swell DR: mitochondrial permeability transition pore inhibitors, dose response, biochemical, absorbance, uHTS hits | shares compounds with MPTP inh | isolated mitochondria swelling | IC50, µM | actives 58% (n = 780) | AID 651561, 2012; in the data active = IC50 below about 20 µM
MPTP counter DR: fluorescent counter-screen in isolated mitochondria, dose response, counter-screen for MPTP inhibitor project, biochemical, fluorescence, uHTS hits; shares compounds with MPTP inh; isolated mitochondria counterscreen, fluorescence read-out; IC50, µM; actives 49% (n = 780); AID 651564, 2012; in the data active = IC50 below about 80 µM
aDG conf: alpha-DG glycosylation enhancers, retest, confirmation, single concentration, Pro5-aDG cells | activation, % at 10 µM (by protocol) | actives 17% (n = 600) | IIH6 AlphaLISA; scaled to LARGE-overexpressing B10 cells as 100% | shares compounds with aDG glyco act;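 active = activation of at least 7% in one or more replicates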;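 note: cells exposed to compound for two days before detection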
Large screens that a line does not name were inactive (follow-up assays come after a bar, where shown). Rows were chosen to be rich in hits. Some 3.7% of all compounds tested hit in one or more screens of this group.

Cc1ccc(C(=O)NNC(=S)NC(=O)c2ccccc2)cc1	none
O=C(CN1CCNCC1)N1CCOCC1	none (no result: GRIN3A LBD mod, proCasp3 act, procasp7 counter)
CC(C)NC(=O)c1ccccc1S(=O)(=O)c1ccccc1C#N	none
COc1ccc(OC)c(NC(=O)N[C@@H](Cc2ccccc2)C(=O)O)c1	aDG glyco act 5.9 | aDG conf inactive
COc1cc2c(cc1NC(=O)c1ccc(C(C)(C)C)cc1)CCCC2	none
CCCN1C(=O)/C(=C/c2nc3ccccc3c(=O)[nH]2)c2cc(C)ccc21	none
COc1ccc(CCNc2ncnc3c2oc2ccccc23)cc1OC	MPTP inh 97, aDG glyco act 7.4 | MPTP counter 99 | aDG conf inactive
O=S(=O)(Cc1ccccc1)c1cnc2ccccc2n1	none
O=C(Nc1ccc([N+](=O)[O-])cc1)c1cccc([N+](=O)[O-])c1	none (no result: GRIN3A LBD mod, proCasp3 act, procasp7 counter)
Cc1c(C(=O)NCc2cccc(Cl)c2)sc(=O)n1Cc1cccc(F)c1	aDG glyco act 6.8 (no result: GRIN3A LBD mod, proCasp3 act, procasp7 counter) | aDG conf inactive
CC1(C)C=Cc2c(c3c(c4c(=O)c(-c5ccc(O)cc5)coc24)OC(C)(C)CC3)O1	none
CCCn1c(=N)n(CC(=O)c2ccc([N+](=O)[O-])cc2)c2ccccc21	none
OC(c1ccc(Cl)c(Cl)c1)c1ncc(-c2ccccc2C(F)(F)F)[nH]1 (configuration not stated)	none (no result: GRIN3A LBD mod, proCasp3 act, procasp7 counter)
O=C(O)C(=Cc1ccc([N+](=O)[O-])cc1)c1cccc(Cl)c1	none (no result: GRIN3A LBD mod, proCasp3 act, procasp7 counter)
Cc1cc(C(=O)Nc2ccc(Cl)cc2)n(-c2ccccc2)n1	aDG glyco act 2.7 | aDG conf inactive
c1csc(-c2nc3c4ccccc4c4ccccc4c3[nH]2)c1	GRIN3A LBD mod 28, MPTP inh 72, aDG glyco act 5.5 | MPTP counter 48 | aDG conf inactive
CCC(=O)N1CCCC(C)(C(=O)Nc2nccc3ccccc23)C1 (configuration not stated)	none (no result: GRIN3A LBD mod, proCasp3 act, procasp7 counter)
CN1CC[n+]2cnc3ccccc3c21	aDG glyco act 6.2 | aDG conf inactive
Cc1cc(/C=N/n2c(COc3ccccc3)nc3ccccc3c2=O)c(O)c([N+](=O)[O-])c1	GRIN3A LBD mod 16, MPTP inh 79 | MPTP counter 33
CCOC(=O)C1=C(C)N=C2c3ccccc3C(=O)C2C1c1ccc(Cl)cc1 (configuration not stated)	MPTP inh 66 | MPTP counter 45
COc1ccccc1NC(=O)c1ccc2c(c1)OCO2	none
N#C/C(=C(/O)CN1CCN(c2ccccc2F)CC1)c1nc(-c2ccc(Cl)cc2)cs1	MPTP inh 57.8 | MPTP counter 70.6
COc1ccc(NC(=O)Nc2cc(C)ccc2OC)cc1	none
O=C(Nc1cc(Sc2nc3ccccc3s2)cc([N+](=O)[O-])c1)c1cccc(F)c1F	MPTP inh 94 | MPTP counter 71
O=C(O)CCN1C(=O)/C(=C\c2ccc(-c3nc4ccccc4s3)o2)SC1=S	MPTP inh 89 | MPTP counter inactive
COc1ccc(NC(=O)/C=C/C(=O)O)c([N+](=O)[O-])c1	none
CCCCN(C=O)c1c(CC)nc2ccc(C(=O)N(C)Cc3ccccc3)cn12	none (no result: GRIN3A LBD mod, proCasp3 act, procasp7 counter)
CCN(CC)S(=O)(=O)c1ccc(OCC(=O)NC2CCS(=O)(=O)C2)c([N+](=O)[O-])c1 (configuration not stated)	none
CCCCCCc1cc2cc(S(=O)(=O)c3ccc(F)cc3)c(=O)oc2cc1O	MPTP inh 81.4 | MPTP counter 93.1
CCN(CC)C(=O)[C@H]1CC(CC(=O)NCc2cccc(C(F)(F)F)c2)C(=O)N2CCc3c([nH]c4ccccc34)[C@]12C (some centres not stated)	MPTP inh 61.1 | MPTP counter inactive | MPTP swell DR inactive | MPTP counter DR 63.5
Cn1cccc1-c1cc(C(=O)N/N=C/c2ccccc2Cl)[nH]n1	none
Brc1ccc(CNc2ccc3ncccc3c2)cc1	MPTP inh 92, aDG glyco act 2.8 (no result: proCasp3 act, procasp7 counter) | MPTP counter 86 | aDG conf inactive
O=C(Cc1ccccc1)N/N=C/C=C/c1cccc([N+](=O)[O-])c1	none
Cc1ccc(Cl)cc1NC(=O)COC(=O)CC1CC2CCC1C2 (configuration not stated)	none
COc1ccc(CN2CCC(C(=O)Nc3ccc(Oc4cccnc4)cc3)CC2)c(C)c1C	MPTP inh 83, aDG glyco act 2.2 | MPTP counter 91 | aDG conf 4.7
CC(C)CC(=O)Nc1ncc([N+](=O)[O-])s1	MPTP inh 67 | MPTP counter 56
COc1ccc(Nc2sc(C(=O)Nc3cccc(Cl)c3)c(N)c2C(=O)Nc2ccccc2OC)cc1	none (no result: GRIN3A LBD mod, MPTP inh, aDG glyco act)
CCOc1ccccc1CN1CCCC(C(=O)Nc2cccc(-n3cccn3)c2)C1 (configuration not stated)	MPTP inh 58 | MPTP counter inactive | MPTP swell DR 6.8 | MPTP counter DR 18
CCCCN1C(=O)C(=O)N(CC(=O)Nc2cc(S(=O)(=O)N(C)C)ccc2C)C1=O	none
Cc1nc(N2CCc3ccccc3C2)[nH]c(=O)c1CCC(C)C	none
COc1cc(CO)c(OC)c([N+](=O)[O-])c1	none
CCOC(=O)c1cnc(SCC(=O)Nc2cc(OC)ccc2OC)nc1N	MPTP inh 86, aDG glyco act 6.7 | MPTP counter 69 | aDG conf inactive
CCN(CC)c1ccc(CNc2nc3ccccc3n2CCN2CCCCC2)cc1	MPTP inh 64 | MPTP counter 96
Cc1ccc(NC(=O)Cc2nn(C)c(=O)c3ccccc23)cc1F	MPTP inh 59, aDG glyco act 10 | MPTP counter 80 | aDG conf inactive

Screens: PubChem BioAssay, several laboratories
